The source made the active and inactive calls. The rule behind the calls is not given here.
Tests used:
Rattus norvegicus [1] = experiment: Antiosteoporotic activity in Sprague-Dawley rat model of OVX-induced bone loss assessed as increase in trabecular bone mineral density at 30 mg/kg, ig administered for 3 months with 1 day break after 6 consecutive days administration; format: functional, organism-based
Outline: (§1)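 Female SD rats given bilateral ovariectomy (sham: fat tissue removed instead), adapted 1 week beforehand; dosing began on postoperative day 10, n = 10 per group. Test drugs as 3 mg/mL suspension by gavage; raloxifene hydrochloride at 0.5 mg/mL. Controls got water. Tetracycline 30 mg/kg ip 16 and 3 days before euthanasia. Tibia stained sections give trabecular morphology and TBV%. BMD of L4-6 measured by densitometry under pentobarbital 45 mg/kg anaesthesia. Reported as mean ± SD.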

Rattus norvegicus [2] = experiment: Antiosteoporotic activity in Sprague-Dawley rat model of OVX-induced bone loss assessed as increase in trabecular bone volume at 30 mg/kg, ig administered for 3 months with 1 day break after 6 consecutive days administration; format: functional, organism-based; outline: as §1
[3] = Apparent permeability across apical to basolateral side in human Caco-2 cells at 10 uM incubated for 2 hrs LC-MS/MS analysis; format: ADME, cell-based; conditions: for Papp A→B at 2 h, 10 µM: Caco-2
Outline: (§2)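 Caco-2 monolayers, apical to basolateral direction. Plates preincubated 30 min at 37 °C, then exposed to 10 µM compound for 2 h at 37 °C without shaking. Donor and receiver samples were quenched, centrifuged and measured by LC/MS/MS, in duplicate. Papp calculated from receiver concentration, area and time. Monolayer integrity checked by TEER and by Lucifer yellow leakage (30 min, 37 °C, ex 485/em 530 nm).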

[4] = Permeability across apical to basolateral side in human Caco-2 cells assessed as […] yellow leakage at 10 uM incubated for 2 hrs LC-MS/MS analysis; format: ADME, cell-based; conditions: caco-2, 2 h; outline: as §2
[5] = Permeability across apical to basolateral side in human Caco-2 cells assessed as transepithelial electrical resistance at 10 uM incubated for 2 hrs LC-MS/MS analysis; format: ADME, cell-based; conditions: caco-2, 2 h; outline: as §2
[6] = Solubility in PBS buffer at pH 7.4 assessed as precipitation of compound at 2500 nM; format: physicochemical; conditions: pH 7.4, 2.5 µM
[7] = Solubility in PBS buffer at pH 7.4 assessed as precipitation of compound at 625 nM; format: physicochemical; conditions: pH 7.4, 0.625 µM
[8] = Solubility in PBS buffer at pH 7.4 assessed as precipitation of compound at 312.5 nM; format: physicochemical; conditions: pH 7.4, 0.3125 µM
[9] = Solubility in PBS buffer at pH 7.4 assessed as precipitation of compound at 1250 nM; format: physicochemical; conditions: pH 7.4, 1.25 µM
[10] = Solubility in PBS buffer at pH 7.4 assessed as precipitation of compound at 5000 nM; format: physicochemical; conditions: pH 7.4, 5 µM
[11] = Solubility in PBS buffer at pH 7.4 assessed as precipitation of compound at 10000 nM; format: physicochemical; conditions: pH 7.4, 10 µM
[12] = Solubility in PBS buffer at pH 7.4 assessed as precipitation of compound at 156.25 nM; format: physicochemical; conditions: pH 7.4, 0.15625 µM
in vitro [13] = conditions: human
in vitro [14] = conditions: human; remark: listed apart in the source
[15] = Toxicity in Kunming mouse assessed as organism death administered orally for 3 days and observed for 17 days starting from drug administration; conditions: in vivo, po, 408 h, time 17 day
Rattus norvegicus [16] = experiment: Antiosteoporotic activity in Sprague-Dawley rat model of OVX-induced bone loss assessed as increase in number of trabeculae at 30 mg/kg, ig administered for 3 months with 1 day break after 6 consecutive days administration; format: functional, organism-based; outline: as §1
Rattus norvegicus [17] = experiment: Antiosteoporotic activity in Sprague-Dawley rat model of OVX-induced bone loss assessed as narrowed gap between trabeculae at 30 mg/kg, ig administered for 3 months with 1 day break after 6 consecutive days administration; format: functional, organism-based; outline: as §1
Rattus norvegicus [18] = experiment: Antiosteoporotic activity in Sprague-Dawley rat model of OVX-induced bone loss assessed as increase in thickness of trabeculae at 30 mg/kg, ig administered for 3 months with 1 day break after 6 consecutive days administration; format: functional, organism-based; outline: as §1

| Structure (SMILES) | solubility [6] | solubility [7] | solubility [8] | solubility [9] | solubility [10] | solubility [11] | solubility [12] | other results |
| --- | --- | --- | --- | --- | --- | --- | --- | --- |
| O=C(OCCN1CCOCC1)c1cc2cc3c(cc2s1)OCO3 [listing 1 of 2 here] | – | – | – | – | – | – | – | Activity (Rattus norvegicus [1]): Active; Activity (Rattus norvegicus [2]): Active |
| CC[C@H]1OC(=O)[C@H](C)[C@@H](O[C@H]2C[C@@](C)(OC)[C@@H](O)[C@H](C)O2)[C@H](C)[C@@H](O[C@@H]2O[C@H](C)C[C@H](N(C)C)[C@H]2O)[C@](C)(O)C[C@@H](C)C(=O)[C@H](C)[C@@H](O)[C@]1(C)O [ERYTHROMYCIN] | – | – | – | – | – | – | – | Papp ([3]; caco-2, 2 h, 10 µM): 0.0324 10^-6 cm/s; Activity [4]: 0.137%; Activity [5]: 396 Ω·cm² |
| CCOC(=O)c1cc2cc3c(cc2s1)OCO3 | Insoluble | Insoluble | Insoluble | Insoluble | Insoluble | Insoluble | Soluble | – |
| COc1ccc2cc(C(=O)OCCP(=O)(O)O)oc2c1 [listing 1 of 2 here] | – | – | – | – | – | – | – | Activity (Rattus norvegicus [1]): Active; Activity (Rattus norvegicus [2]): Active |
| COc1ccc2cc(C(=O)OCCP(=O)(O)O)oc2c1 [listing 2 of 2 here] | Soluble | Soluble | Soluble | Soluble | Soluble | Soluble | Soluble | – |
| CN(C)CCCOc1nn(Cc2ccccc2)c2ccccc12 [BENZYDAMINE] | – | – | – | – | – | – | – | half-life at 0.5 h, 100 µM (in vitro [13]; microsomes): 43.1 min; microsomal CLint at 0.5 h, 100 µM (in vitro [14]; microsomes): 16.1 µL/min/mg |
| COc1ccc2cc(C(=O)OCCN(C)C)oc2c1 [listing 1 of 2 here] | Soluble | Soluble | Soluble | Soluble | Soluble | Insoluble | Soluble | – |
| CN(C)CCOC(=O)c1cc2cc3c(cc2s1)OCO3 | Insoluble | Soluble | Soluble | Soluble | Insoluble | Insoluble | Soluble | – |
| COc1ccc2cc(C(=O)OCCCN(C)C)sc2c1 [listing 1 of 2 here] | – | – | – | – | – | – | – | Activity (Rattus norvegicus [1]): Active; Activity (Rattus norvegicus [2]): Active |
| O=C(O)Cc1ccccc1Nc1c(Cl)cccc1Cl [DICLOFENAC] | – | – | – | – | – | – | – | microsomal CLint at 0.5 h, 100 µM (in vitro [14]; microsomes): 197 µL/min/mg |
| COCCc1ccc(OCC(O)CNC(C)C)cc1 (stereo unspecified) [METOPROLOL] | – | – | – | – | – | – | – | Papp A→B at 2 h, 10 µM [3]: 32.6 ×10⁻⁶ cm/s; Activity [4]: 0.154%; half-life at 0.5 h, 100 µM (in vitro [13]; microsomes): 159 min; microsomal CLint at 0.5 h, 100 µM (in vitro [14]; liver microsomes): 4.35 µL/min/mg; Activity [5]: 326 Ω·cm² |
| CCOc1ccc(NC(C)=O)cc1 [PHENACETIN] | – | – | – | – | – | – | – | half-life at 0.5 h, 100 µM (in vitro [13]; microsomes): 26.5 min; microsomal CLint at 0.5 h, 100 µM (in vitro [14]; liver microsomes): 26.2 µL/min/mg |
| COc1ccc2cc(C(=O)OCCP(=O)([O-])[O-])oc2c1.[Na+].[Na+] | – | – | – | – | – | – | – | LD50 [15]: > 500 mg/kg/day |
| CC(=O)c1cc2ccccc2s1 | – | – | – | – | – | – | – | Papp A→B at 2 h, 10 µM [3]: 22.1 ×10⁻⁶ cm/s; Activity [4]: 0.179%; Activity (Rattus norvegicus [1]): Active; Activity (Rattus norvegicus [16]): Active; Activity (Rattus norvegicus [17]): Active; Activity (Rattus norvegicus [18]): Active; half-life at 0.5 h, 100 µM (in vitro [13]; liver microsomes): 1.25 min; Activity (Rattus norvegicus [2]): Active; microsomal CLint at 0.5 h, 100 µM (in vitro [14]; liver microsomes): > 300 µL/min/mg; Activity [5]: 351 Ω·cm² |
| COc1ccc2cc(C(=O)NCCN(C)C)oc2c1 | Soluble | Soluble | Soluble | Soluble | Insoluble | Insoluble | Soluble | – |
| O=C(OCCN1CCOCC1)c1cc2cc3c(cc2s1)OCO3 [listing 2 of 2 here] | Insoluble | Soluble | Soluble | Soluble | Insoluble | Insoluble | Soluble | – |
| COc1ccc2cc(C(=O)OCCN(C)C)oc2c1 [listing 2 of 2 here] | – | – | – | – | – | – | – | Activity (Rattus norvegicus [1]): Active; Activity (Rattus norvegicus [16]): Active; Activity (Rattus norvegicus [17]): Active; Activity (Rattus norvegicus [18]): Active; Activity (Rattus norvegicus [2]): Active |
| CN/C(=N/CCSCc1nc[nH]c1C)NC#N [CIMETIDINE] | – | – | – | – | – | – | – | Papp A→B at 2 h, 10 µM [3]: 0.679 ×10⁻⁶ cm/s; Activity [4]: 0.134%; Activity [5]: 318 Ω·cm² |
| CS(=O)(=O)O.O=C(OCCN1CCOCC1)c1cc2cc3c(cc2s1)OCO3 | – | – | – | – | – | – | – | LD50 [15]: > 500 mg/kg/day |
| COc1ccc2cc(C(=O)OCCN(C)C)oc2c1.CS(=O)(=O)O | – | – | – | – | – | – | – | LD50 [15]: > 500 mg/kg/day |
| COc1ccc2cc(C(=O)OCCCN(C)C)sc2c1 [listing 2 of 2 here] | Insoluble | Soluble | Soluble | Insoluble | Insoluble | Insoluble | Soluble | – |
| COc1ccc2cc(C(=O)OCCCN(C)C)sc2c1.CS(=O)(=O)O | – | – | – | – | – | – | – | LD50 [15]: > 500 mg/kg/day |

More lines, main results first:

| solubility [6] | solubility [7] | solubility [8] | solubility [9] | solubility [10] | solubility [11] | solubility [12] | Structure (SMILES) | other results |
| --- | --- | --- | --- | --- | --- | --- | --- | --- |
| Insoluble | Soluble | Soluble | Insoluble | Insoluble | Insoluble | Soluble | CN(C)CCCOC(=O)c1cc2cc3c(cc2s1)OCO3 | – |
| Soluble | Soluble | Soluble | Soluble | Soluble | Insoluble | Soluble | COc1ccc2cc(C(=O)OCP(=O)(O)O)oc2c1 | – |
| Insoluble | Insoluble | Insoluble | Insoluble | Insoluble | Insoluble | Insoluble | CCOC(=O)c1cc2ccc(OC)cc2s1 | – |
| Insoluble | Insoluble | Soluble | Insoluble | Insoluble | Insoluble | Soluble | CCCCOC(=O)c1cc2ccc(OC)cc2s1 | – |
| Soluble | Soluble | Soluble | Soluble | Insoluble | Insoluble | Soluble | COc1ccc2cc(C(=O)N(C)CCN(C)C)oc2c1 | – |
| Soluble | Soluble | Soluble | Soluble | Soluble | Insoluble | Soluble | COc1ccc2cc(C(=O)OCCN3CCOCC3)oc2c1 | – |
| Soluble | Soluble | Soluble | Soluble | Soluble | Insoluble | Soluble | COc1ccc2cc(C(=O)OCCCN(C)C)oc2c1 | – |
| Insoluble | Soluble | Soluble | Insoluble | Insoluble | Insoluble | Soluble | CN(C)CCNC(=O)c1cc2cc3c(cc2s1)OCO3 | – |
